In data set [1] the target is T1, Ecto-NOX disulfide-thiol exchanger 2 (Homo sapiens) (UniProt Q16206).
T1 sequence (whole entry): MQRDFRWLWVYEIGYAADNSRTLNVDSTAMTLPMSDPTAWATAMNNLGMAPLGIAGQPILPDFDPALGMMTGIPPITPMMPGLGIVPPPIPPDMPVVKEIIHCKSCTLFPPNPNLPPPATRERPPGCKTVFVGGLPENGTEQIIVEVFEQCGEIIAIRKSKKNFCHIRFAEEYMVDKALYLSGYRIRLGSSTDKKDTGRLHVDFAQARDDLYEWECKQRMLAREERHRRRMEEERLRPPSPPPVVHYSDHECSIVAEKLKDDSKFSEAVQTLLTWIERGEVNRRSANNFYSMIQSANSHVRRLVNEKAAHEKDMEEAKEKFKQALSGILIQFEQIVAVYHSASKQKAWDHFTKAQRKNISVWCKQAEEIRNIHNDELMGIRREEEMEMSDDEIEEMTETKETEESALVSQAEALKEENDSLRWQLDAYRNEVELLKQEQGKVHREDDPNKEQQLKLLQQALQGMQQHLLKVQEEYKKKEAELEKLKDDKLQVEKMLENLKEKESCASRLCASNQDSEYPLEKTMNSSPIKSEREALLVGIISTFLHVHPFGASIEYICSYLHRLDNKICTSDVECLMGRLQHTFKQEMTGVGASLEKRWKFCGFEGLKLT
As to the kind of experiment: Inhibition of tNOX in human AGS cells assessed as reduction in cell migration. It counts as cell-based.

Data set [2] concerns AGS. As to the kind of experiment: Induction of apoptosis in human AGS cells assessed as change in mitochondrial transmembrane potential incubated for 1.5 hrs by DiOC6(3) dye-based flow cytometric analysis. It counts as functional, cell-based. On the technique in general: Flow cytometry measures light scatter and fluorescence of single cells or particles in a stream.
The next data set deals with HeLa. As to the kind of experiment: Antiproliferative activity against human HeLa cells after 72 hrs by MTT assay. Type of data set: functional, cell-based.
Data set [3] is described as follows: Antiproliferative activity against human K562/4 cells after 72 hrs by MTT assay. Type of data set: functional, cell-based. As to conditions: K562/4, 72 h. In general terms: Tetrazolium assays rely on reduction of a dye to a coloured formazan, in cell work by metabolically active cells.
The nature of data set [4]: Drug uptake in human K562/4 cells at 3 uM incubated for 2 hrs in presence of verapamil by flow cytometric analysis. It counts as ADME, cell-based. The conditions noted are these: k562/4, 2 h. Put shortly: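 K562 and K562/4 cells incubated 2 h with 3 µM compound; uptake measured by flow cytometry as ratios (arbitrary units) of mean fluorescence channels of the histograms; verapamil (10 µM), a Pgp transport blocker, added 30 min before compound where used.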

In data set [5] the test system is AGS. As to the kind of experiment: Induction of apoptosis in human AGS cells assessed as necrotic cells at 0.1 uM after 24 hrs by annexin V-FITC staining-based flow cytometric analysis (Rvb=0.9%). It counts as functional. Put shortly: (§1)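 AGS cells exposed to compound for 24 h; Annexin V-FITC staining and flow cytometry used to give percentage of apoptotic cells; mean ± S.E. from at least three independent experiments.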

The subject of data set [6] is AGS. As to the kind of experiment: Induction of apoptosis in human AGS cells assessed as late apoptotic cells at 0.1 uM after 24 hrs by annexin V-FITC staining-based flow cytometric analysis (Rvb=0.3%). It counts as functional. The method, boiled down:
as §1

Data set [7] concerns AGS. As to the kind of experiment: Induction of apoptosis in human AGS cells assessed as early apoptotic cells at 0.1 uM after 24 hrs by annexin V-FITC staining-based flow cytometric analysis (Rvb=7.2%). Type of data set: functional. The method, boiled down: as §1
The subject of data set [8] is AGS. In words: Induction of apoptosis in human AGS cells assessed as early apoptotic cells at 1 uM after 24 hrs by annexin V-FITC staining-based flow cytometric analysis (Rvb=7.2%). Type of data set: functional. The method, boiled down:
as §1

Data set [9] has as its system AGS. As to the kind of experiment: Upregulation of phosphorylated p53 level in human AGS cells at 1 and 5 uM after 24 hrs by Western blot analysis. Type of data set: functional, cell-based. Background: A western blot detects proteins with antibodies after separation by electrophoresis.
Data set [10] has as its system AGS. As to the kind of experiment: Upregulation of caspase3-directed PARP cleavage in human AGS cells at 5 uM after 24 hrs by Western blot analysis. Type of data set: functional, cell-based.
The subject of data set [11] is AGS. In words: Downregulation of tNOX protein level in human AGS cells at 0.1 to 0.5 uM after 24 hrs by Western blot analysis. It counts as functional, cell-based.
In data set [12] the test system is AGS. In words: […] in human AGS cells assessed as downregulation of beta-catenin after 24 hrs by Western blot analysis. Type of data set: functional, cell-based.
Data set [13] is described as follows: Antiproliferative activity against mouse NIH/3T3 cells after 48 hrs by cell impedance based study. As to conditions: NIH3T3, 48 h.
The test system of a further data set is Calf thymus DNA. In words: Binding affinity to calf thymus double stranded DNA assessed as number of base pairs covered by one molecule of compound by spectrophotometric titration method. Type of data set: nucleic-acid assay. The conditions noted are these: Bos taurus.

Data on one compound can be found in ChEMBL document CHEMBL3745659, “Synthesis and Characterization of 4,11-Diaminoanthra[2,3-b]furan-5,10-diones: Tumor Cell Apoptosis through tNOX-Modulated NAD(+)/NADH Ratio and SIRT1” (J Med Chem, 2015).

SMILES strings stand for the structures. Active and inactive are the calls of the source. The calls are words filed in the database; no cut-off is given here.

The IC50 is the midpoint of a concentration-inhibition curve. Read a low IC50 as higher potency. As for `CNCCNc1c2c(c(NCCNC)c3occc13)C(=O)c1ccccc1C2=O`, the inhibition entry in [1] is “Active”. The outcome with AGS [2], in the data set on AGS [9], with AGS [10], in the data set on AGS [11] and in the data set with AGS [12] was Active. Further, the IC50 with HeLa was 170 nM; in [3], 150 nM; in data set [13] it was 230 nM. Further, the Drug uptake result in [4] was “Active”. Further, the Activity with AGS [5] was 10.2%; in the data set with AGS [6], 1.5%; with AGS [7] it was 25.1%; in the data set with AGS [8], 21.6%; in the data set on Calf thymus DNA, 3.
